{
  "source": "paper PMC8930943",
  "about": "(Clinical Drug Investigation, 2022)",
  "key": {"[1]": {"test": "Study 1", "assay_type": "in vivo, human"}, "[2]": {"test": "Study 2", "assay_type": "in vivo, human"}, "[3]": {"test": "Assessment of safety and tolerability in Study 1 and Study 2", "assay_type": "in vivo, human", "procedure,_shortened": "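Single 30 mg oral dose given after a >8-h fast with 180 mL (Study 1) or 240 mL (Study 2) water. Safety was assessed from AEs, laboratory abnormalities, physical examination, vital signs and 12-lead ECGs taken after 10-min supine rest. ECG times: Study 1 at screening, predose, 6, 48 and 264 h; Study 2 at screening, predose, 6 h, 144 h and follow-up. Participants stayed in-house to 144 h, with follow-up on Days 8–10 and 12.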"}, "[4]": {"details": "single oral 45 mg dose of [14C] radiolabeled dacomitinib; cited from earlier work"}, "[5]": {"tested_on": "human plasma proteins", "details": "independent of drug concentrations from 250 to 1000 ng/mL; cited from earlier work"}, "[6]": {"details": "cited from earlier work"}, "[7]": {"details": "cited from earlier work", "remark": "listed apart in the source"}, "[8]": {"details": "mild hepatic impairment, single oral dacomitinib 30 mg"}, "[9]": {"details": "Study 2, severe hepatic impairment"}, "[10]": {"details": "severe hepatic impairment, single oral dacomitinib 30 mg"}, "[11]": {"details": "Study 1 and Study 2, single oral dose of 30 mg"}},
  "note": "“And” between values parts separate entries of the source, which are not always exact repeats. Identical values can stand only once. “Also recorded” adds a separate entry of the source. Like-named read-outs stand apart in the source and are kept apart here.",
  "data": [
    {"smiles": "COc1cc2ncnc(Nc3ccc(F)c(Cl)c3)c2cc1NC(=O)/C=C/CN1CCCCC1", "note": "[Dacomitinib]", "values": [
      {"measurement": "adjusted GMR for Cmax,u (90% CI)", "setting": "[1]; Study 1, mild hepatic impairment vs normal hepatic function, printed as ratio", "value": "1.00 (90% CI 0.69–1.44)"},
      {"measurement": "AUCinf and Cmax compared with normal hepatic function", "setting": "[1]; Study 1, mild hepatic impairment, single oral dacomitinib 30 mg", "value": "unchanged; also recorded: similar"},
      {"measurement": "AUCinf decrease compared with normal hepatic function", "setting": "[1]; [8]", "value": 6, "unit": "%"},
      {"measurement": "Cmax increase compared with normal hepatic function", "setting": "[1]; [8]", "value": 3, "unit": "%"},
      {"measurement": "Cmax decrease compared with normal hepatic function", "setting": "[1]; moderate hepatic impairment, single oral dacomitinib 30 mg", "value": 20, "unit": "%"},
      {"measurement": "AUCinf,u increase compared with normal hepatic function", "setting": "[2]; [9]", "value": 32, "unit": "%"},
      {"measurement": "Cmax,u increase compared with normal hepatic function", "setting": "[2]; [9]", "value": "approximately 69%"},
      {"measurement": "adjusted GMR for Cmax,u (90% CI)", "setting": "[2]; Study 2, severe hepatic impairment vs normal hepatic function, printed as ratio", "value": "1.69 [90% CI 1.08–2.63]"},
      {"measurement": "AUCinf increase compared with normal hepatic function", "setting": "[2]; [10]", "value": "4% and 4.4%"},
      {"measurement": "AEs reported", "setting": "[3]; Study 1, normal hepatic function or mild hepatic impairment groups", "value": "no AEs were reported"},
      {"measurement": "serious AEs, discontinuations, treatment-related deaths", "setting": "[3]; [11]", "value": "no serious AEs, discontinuations due to study treatment, or treatment-related deaths"},
      {"measurement": "vital signs, laboratory values, ECG measurements", "setting": "[3]; [11]", "value": "No clinically significant changes"},
      {"measurement": "AEs reported", "setting": "[3]; Study 2, normal hepatic function or severe hepatic impairment groups", "value": "no AEs were reported"},
      {"measurement": "tolerability", "setting": "[3]; single oral dose of 30 mg, healthy participants and participants with mild, moderate, or severe hepatic impairment", "value": "well tolerated"},
      {"measurement": "radioactivity recovered in feces", "setting": "[4]", "value": 79, "unit": "%"},
      {"measurement": "radioactivity recovered in feces as dacomitinib", "setting": "[4]", "value": 20, "unit": "%"},
      {"measurement": "radioactivity recovered in urine", "setting": "[4]", "value": 3, "unit": "%"},
      {"measurement": "radioactivity recovered in urine as dacomitinib", "setting": "[4]", "value": "< 1", "unit": "%"},
      {"measurement": "in vitro binding to human plasma proteins", "setting": "[5]", "value": "approximately 98%"},
      {"measurement": "correlation of concentrations with changes in corrected QT interval", "setting": "[6]", "value": "not found to correlate"}
    ]},
    {"smiles": "O=C(/C=C/CN1CCCCC1)Nc1cc2c(Nc3ccc(F)c(Cl)c3)ncnc2cc1O", "note": "[PF-05199265, O-desmethyl dacomitinib]", "values": [
      {"measurement": "AUCinf decrease compared with normal liver function", "setting": "[2]; [10]", "value": 19, "unit": "%"},
      {"measurement": "Cmax decrease compared with normal liver function", "setting": "[2]; [10]", "value": 66, "unit": "%"}
    ]},
    {"smiles": "C=CC(=O)Nc1cc(Nc2nccc(-c3cn(C)c4ccccc34)n2)c(OC)cc1N(C)CCN(C)C", "note": "[osimertinib]", "values": [
      {"measurement": "decrease in AUC versus normal hepatic function", "setting": "[7]; cancer patients with mild hepatic impairment (n = 7)", "value": 63, "unit": "%"},
      {"measurement": "decrease in AUC versus normal hepatic function", "setting": "[7]; cancer patients with moderate hepatic impairment (n = 5)", "value": 68, "unit": "%"}
    ]}
  ]
}
